Data published in ChEMBL document CHEMBL4837207, “Discovery of pyrrolo[2,3-d]pyrimidine derivatives as potent Axl inhibitors: Design, synthesis and biological evaluation” (Eur J Med Chem, 2021).

How the values were obtained:
[1] = molecular target: T1, Receptor-type tyrosine-protein kinase FLT3 (Homo sapiens, UniProt P36888); experiment: Inhibition of FLT-3 (unknown origin) by ELISA
T1 sequence (P36888 whole entry): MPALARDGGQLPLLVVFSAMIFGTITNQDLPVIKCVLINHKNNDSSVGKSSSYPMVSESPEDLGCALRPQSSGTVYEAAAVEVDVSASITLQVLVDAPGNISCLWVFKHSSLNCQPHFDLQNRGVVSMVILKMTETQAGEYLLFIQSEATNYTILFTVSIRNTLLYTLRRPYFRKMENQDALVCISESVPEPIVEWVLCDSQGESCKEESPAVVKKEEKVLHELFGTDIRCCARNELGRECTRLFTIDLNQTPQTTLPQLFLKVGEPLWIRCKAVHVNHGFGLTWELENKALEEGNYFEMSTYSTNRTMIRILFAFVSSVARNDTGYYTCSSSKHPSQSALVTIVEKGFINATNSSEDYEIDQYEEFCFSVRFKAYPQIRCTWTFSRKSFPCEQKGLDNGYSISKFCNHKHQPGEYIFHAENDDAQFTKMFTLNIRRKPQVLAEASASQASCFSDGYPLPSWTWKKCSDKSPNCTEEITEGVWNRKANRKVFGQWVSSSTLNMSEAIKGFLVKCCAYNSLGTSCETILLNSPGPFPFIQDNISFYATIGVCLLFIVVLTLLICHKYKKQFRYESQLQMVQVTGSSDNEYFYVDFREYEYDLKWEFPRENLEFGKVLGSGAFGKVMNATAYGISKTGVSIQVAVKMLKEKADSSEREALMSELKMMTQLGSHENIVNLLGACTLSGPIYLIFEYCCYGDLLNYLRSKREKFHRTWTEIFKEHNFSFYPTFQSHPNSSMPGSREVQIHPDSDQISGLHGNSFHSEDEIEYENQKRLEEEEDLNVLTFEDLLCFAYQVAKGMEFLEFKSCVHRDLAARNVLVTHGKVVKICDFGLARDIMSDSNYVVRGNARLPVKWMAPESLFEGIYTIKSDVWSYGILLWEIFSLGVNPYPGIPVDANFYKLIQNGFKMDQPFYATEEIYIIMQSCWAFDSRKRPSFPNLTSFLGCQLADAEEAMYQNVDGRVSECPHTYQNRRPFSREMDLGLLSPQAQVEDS

Ephrin type-A receptor 2 = Ephrin type-A receptor 2 (Homo sapiens, UniProt P29317); experiment: Inhibition of EPHA2 (unknown origin) by ELISA
Chain of Ephrin type-A receptor 2 (P29317 whole entry): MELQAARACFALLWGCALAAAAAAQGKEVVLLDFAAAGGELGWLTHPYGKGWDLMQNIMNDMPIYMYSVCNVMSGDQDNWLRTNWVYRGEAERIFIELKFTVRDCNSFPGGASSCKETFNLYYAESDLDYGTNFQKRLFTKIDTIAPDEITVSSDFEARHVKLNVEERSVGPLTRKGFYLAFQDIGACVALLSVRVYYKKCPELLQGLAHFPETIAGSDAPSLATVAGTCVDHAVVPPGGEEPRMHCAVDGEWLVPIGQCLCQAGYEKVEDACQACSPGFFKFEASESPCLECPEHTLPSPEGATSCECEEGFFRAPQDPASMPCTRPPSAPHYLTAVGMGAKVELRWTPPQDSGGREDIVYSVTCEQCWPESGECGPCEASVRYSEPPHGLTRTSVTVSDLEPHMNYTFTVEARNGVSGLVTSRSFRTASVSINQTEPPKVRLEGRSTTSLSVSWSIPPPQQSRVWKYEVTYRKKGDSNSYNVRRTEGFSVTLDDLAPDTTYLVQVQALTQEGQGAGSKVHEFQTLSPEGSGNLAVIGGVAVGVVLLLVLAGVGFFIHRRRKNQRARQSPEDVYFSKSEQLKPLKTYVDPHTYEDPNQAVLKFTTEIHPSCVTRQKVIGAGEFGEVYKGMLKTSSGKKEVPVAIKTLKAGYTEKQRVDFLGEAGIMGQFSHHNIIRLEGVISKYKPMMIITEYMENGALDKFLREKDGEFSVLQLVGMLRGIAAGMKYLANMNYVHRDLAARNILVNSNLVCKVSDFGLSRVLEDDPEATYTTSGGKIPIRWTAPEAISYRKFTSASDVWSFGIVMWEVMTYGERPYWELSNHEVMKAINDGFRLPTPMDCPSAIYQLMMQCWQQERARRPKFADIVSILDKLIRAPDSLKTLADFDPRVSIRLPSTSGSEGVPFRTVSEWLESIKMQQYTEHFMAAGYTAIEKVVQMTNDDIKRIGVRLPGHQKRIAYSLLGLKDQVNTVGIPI

[2] = Inhibition of ABL (unknown origin) by ELISA; design: species or system Homo sapiens
[3] = Tmax in Sprague-Dawley rat at 3 mg/kg, po via gavage measured up to 24 hrs by LC-MS analysis; type: ADME, organism-based; conditions: in vivo
Outline: (§1)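 Male Sprague-Dawley rats (n = 3) dosed once by oral gavage at 3 mg/kg as a solution in 5% DMSO/95% (0.5% CMC-Na). Blood sampled at 0.25, 0.5, 1, 2, 4, 6, 8 and 24 h, kept on wet ice, serum separated by centrifugation and stored at -20 °C. Serum levels measured by LC-MS/MS; parameters reported as means.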

[4] = molecular target: Platelet-derived growth factor receptor beta (Homo sapiens, UniProt P09619); experiment: Inhibition of PDGFRbeta (unknown origin) by ELISA
Chain of Platelet-derived growth factor receptor beta (P09619 whole entry): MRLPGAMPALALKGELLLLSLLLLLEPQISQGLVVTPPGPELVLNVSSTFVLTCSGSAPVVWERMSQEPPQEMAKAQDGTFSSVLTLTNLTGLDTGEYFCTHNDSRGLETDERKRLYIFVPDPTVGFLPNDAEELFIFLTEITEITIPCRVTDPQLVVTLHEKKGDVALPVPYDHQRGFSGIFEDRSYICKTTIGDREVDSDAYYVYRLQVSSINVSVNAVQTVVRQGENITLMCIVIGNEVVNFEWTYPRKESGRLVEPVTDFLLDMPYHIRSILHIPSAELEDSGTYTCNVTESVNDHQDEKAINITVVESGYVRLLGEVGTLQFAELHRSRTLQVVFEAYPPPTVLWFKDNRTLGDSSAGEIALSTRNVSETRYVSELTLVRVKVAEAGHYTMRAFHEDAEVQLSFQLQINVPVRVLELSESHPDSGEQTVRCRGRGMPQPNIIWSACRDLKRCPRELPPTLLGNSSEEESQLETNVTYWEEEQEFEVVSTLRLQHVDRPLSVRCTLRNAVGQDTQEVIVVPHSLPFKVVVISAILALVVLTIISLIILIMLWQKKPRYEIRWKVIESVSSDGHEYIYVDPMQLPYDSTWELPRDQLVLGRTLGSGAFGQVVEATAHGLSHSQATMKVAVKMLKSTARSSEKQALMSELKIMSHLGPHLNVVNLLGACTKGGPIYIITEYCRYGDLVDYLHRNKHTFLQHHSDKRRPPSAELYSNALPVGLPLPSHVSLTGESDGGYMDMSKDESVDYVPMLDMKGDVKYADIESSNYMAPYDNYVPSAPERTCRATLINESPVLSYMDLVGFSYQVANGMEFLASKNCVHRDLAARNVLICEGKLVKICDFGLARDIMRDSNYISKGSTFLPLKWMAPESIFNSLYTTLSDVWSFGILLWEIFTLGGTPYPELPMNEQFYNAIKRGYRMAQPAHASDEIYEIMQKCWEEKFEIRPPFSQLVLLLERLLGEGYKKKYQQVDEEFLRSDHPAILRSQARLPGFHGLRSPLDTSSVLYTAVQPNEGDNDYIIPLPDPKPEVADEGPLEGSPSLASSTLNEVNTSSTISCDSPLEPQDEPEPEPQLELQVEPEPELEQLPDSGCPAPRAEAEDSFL

[5] = AUC (0 to infinity) in Sprague-Dawley rat at 3 mg/kg, po via gavage measured up to 24 hrs by LC-MS analysis; type: ADME, organism-based; design: route oral, dose 3 mg/kg, time <=24; conditions: in vivo; outline: as §1
[6] = molecular target: Vascular endothelial growth factor receptor 2 (Homo sapiens, UniProt P35968); experiment: Inhibition of VEGFR2 (unknown origin) by ELISA
Chain of Vascular endothelial growth factor receptor 2 (P35968 whole entry): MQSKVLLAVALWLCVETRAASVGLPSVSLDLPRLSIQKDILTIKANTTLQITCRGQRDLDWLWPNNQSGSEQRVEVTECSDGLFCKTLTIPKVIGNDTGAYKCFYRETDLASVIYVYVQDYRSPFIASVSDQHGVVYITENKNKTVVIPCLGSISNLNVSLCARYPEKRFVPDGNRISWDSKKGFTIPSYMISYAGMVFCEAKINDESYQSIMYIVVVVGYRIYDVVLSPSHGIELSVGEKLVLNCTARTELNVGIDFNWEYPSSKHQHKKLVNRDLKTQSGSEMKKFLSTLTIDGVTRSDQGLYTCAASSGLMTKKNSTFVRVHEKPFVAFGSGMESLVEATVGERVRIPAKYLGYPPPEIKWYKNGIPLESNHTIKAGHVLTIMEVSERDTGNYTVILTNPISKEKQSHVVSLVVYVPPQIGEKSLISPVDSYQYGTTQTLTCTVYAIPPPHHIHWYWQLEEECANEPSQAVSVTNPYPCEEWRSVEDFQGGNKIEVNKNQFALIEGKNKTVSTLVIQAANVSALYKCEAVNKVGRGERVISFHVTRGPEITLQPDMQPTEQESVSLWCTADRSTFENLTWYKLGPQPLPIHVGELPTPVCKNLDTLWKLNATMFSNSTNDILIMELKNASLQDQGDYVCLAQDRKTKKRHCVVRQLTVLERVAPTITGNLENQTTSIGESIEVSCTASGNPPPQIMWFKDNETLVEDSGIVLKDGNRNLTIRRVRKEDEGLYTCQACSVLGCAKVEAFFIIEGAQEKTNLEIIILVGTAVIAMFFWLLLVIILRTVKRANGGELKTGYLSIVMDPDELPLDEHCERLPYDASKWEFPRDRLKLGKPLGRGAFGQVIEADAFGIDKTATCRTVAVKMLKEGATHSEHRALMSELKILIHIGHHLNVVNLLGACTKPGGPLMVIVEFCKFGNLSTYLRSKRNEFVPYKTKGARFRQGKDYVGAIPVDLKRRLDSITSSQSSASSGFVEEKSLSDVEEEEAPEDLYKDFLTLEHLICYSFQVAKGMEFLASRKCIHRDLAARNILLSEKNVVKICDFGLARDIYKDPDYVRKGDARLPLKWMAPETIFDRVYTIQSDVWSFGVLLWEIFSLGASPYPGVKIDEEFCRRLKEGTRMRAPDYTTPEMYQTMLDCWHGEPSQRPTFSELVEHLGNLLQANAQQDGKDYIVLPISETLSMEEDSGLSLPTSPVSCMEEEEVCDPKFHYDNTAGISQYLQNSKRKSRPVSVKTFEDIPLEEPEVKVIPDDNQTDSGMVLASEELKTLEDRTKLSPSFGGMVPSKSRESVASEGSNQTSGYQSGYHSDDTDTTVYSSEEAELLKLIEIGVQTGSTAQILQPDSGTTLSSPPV

[7] = molecular target: T2, Tyrosine-protein kinase receptor UFO (Mus musculus) (UniProt Q00993); experiment: Inhibition of AXL in mouse BaF3 cells assessed as reduction in AKT phosphorylation at S473 residue by Western blot analysis; type: cell-based; conditions: dose 0.1-10 nM
T2 sequence (whole entry): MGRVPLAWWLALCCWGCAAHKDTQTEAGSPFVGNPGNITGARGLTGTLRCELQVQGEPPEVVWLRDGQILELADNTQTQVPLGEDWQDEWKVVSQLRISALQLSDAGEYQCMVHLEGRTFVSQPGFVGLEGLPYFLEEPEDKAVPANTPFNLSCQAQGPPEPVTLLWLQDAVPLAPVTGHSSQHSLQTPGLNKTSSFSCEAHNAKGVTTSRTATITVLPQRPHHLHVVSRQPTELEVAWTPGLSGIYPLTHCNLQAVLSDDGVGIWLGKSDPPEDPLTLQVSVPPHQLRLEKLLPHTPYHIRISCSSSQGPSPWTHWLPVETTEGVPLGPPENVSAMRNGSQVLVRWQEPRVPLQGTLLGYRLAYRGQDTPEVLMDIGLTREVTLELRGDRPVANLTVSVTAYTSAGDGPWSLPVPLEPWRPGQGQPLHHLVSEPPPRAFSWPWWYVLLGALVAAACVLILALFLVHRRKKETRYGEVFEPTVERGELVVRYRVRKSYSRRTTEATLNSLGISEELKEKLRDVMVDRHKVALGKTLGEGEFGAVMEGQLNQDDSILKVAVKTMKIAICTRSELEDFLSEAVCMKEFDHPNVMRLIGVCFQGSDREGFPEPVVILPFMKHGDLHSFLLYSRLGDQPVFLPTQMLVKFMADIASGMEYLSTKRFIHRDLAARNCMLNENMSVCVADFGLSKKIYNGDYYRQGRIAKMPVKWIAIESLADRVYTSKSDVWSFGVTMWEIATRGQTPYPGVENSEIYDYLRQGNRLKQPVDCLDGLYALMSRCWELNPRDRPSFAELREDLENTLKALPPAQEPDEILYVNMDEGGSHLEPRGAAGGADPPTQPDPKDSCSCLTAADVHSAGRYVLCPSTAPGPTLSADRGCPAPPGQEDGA
Outline: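 Cells in exponential growth (BaF3 engineered to stably express constitutively active human wild-type TEL-Axl; MKN-45) exposed to the indicated concentrations for 2 h, then lysed in 1× SDS sample buffer. Phosphorylated proteins detected by Western blot.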

[8] = Toxicity in nude mouse xenografted with mouse BaF3 cells stably expressing human TEL-AXL assessed as body weight at 10 to 100 mg/kg, po administered once daily for 14 consecutive days; type: organism-based; conditions: in vivo, 336 h, dose 10-100 mg/kg, time 14 day
Outline: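 BaF3/TEL-Axl cells implanted subcutaneously in nude mice and grown to 700–800 mm³; 1.5 mm³ tumor fragments then transplanted sc into the right flank. At 100–200 mm³, mice were randomized (n = 6 per treated group, 12 vehicle). Oral dosing once daily for 14 days at 10 or 50 mg/kg, with the higher dose raised to 100 mg/kg from day 8. Body weight tracked throughout treatment.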

[9] = molecular target: Receptor tyrosine-protein kinase erbB-4 (Homo sapiens, UniProt Q15303); experiment: Inhibition of ERBB4 (unknown origin) by ELISA
Chain of Receptor tyrosine-protein kinase erbB-4 (Q15303 whole entry): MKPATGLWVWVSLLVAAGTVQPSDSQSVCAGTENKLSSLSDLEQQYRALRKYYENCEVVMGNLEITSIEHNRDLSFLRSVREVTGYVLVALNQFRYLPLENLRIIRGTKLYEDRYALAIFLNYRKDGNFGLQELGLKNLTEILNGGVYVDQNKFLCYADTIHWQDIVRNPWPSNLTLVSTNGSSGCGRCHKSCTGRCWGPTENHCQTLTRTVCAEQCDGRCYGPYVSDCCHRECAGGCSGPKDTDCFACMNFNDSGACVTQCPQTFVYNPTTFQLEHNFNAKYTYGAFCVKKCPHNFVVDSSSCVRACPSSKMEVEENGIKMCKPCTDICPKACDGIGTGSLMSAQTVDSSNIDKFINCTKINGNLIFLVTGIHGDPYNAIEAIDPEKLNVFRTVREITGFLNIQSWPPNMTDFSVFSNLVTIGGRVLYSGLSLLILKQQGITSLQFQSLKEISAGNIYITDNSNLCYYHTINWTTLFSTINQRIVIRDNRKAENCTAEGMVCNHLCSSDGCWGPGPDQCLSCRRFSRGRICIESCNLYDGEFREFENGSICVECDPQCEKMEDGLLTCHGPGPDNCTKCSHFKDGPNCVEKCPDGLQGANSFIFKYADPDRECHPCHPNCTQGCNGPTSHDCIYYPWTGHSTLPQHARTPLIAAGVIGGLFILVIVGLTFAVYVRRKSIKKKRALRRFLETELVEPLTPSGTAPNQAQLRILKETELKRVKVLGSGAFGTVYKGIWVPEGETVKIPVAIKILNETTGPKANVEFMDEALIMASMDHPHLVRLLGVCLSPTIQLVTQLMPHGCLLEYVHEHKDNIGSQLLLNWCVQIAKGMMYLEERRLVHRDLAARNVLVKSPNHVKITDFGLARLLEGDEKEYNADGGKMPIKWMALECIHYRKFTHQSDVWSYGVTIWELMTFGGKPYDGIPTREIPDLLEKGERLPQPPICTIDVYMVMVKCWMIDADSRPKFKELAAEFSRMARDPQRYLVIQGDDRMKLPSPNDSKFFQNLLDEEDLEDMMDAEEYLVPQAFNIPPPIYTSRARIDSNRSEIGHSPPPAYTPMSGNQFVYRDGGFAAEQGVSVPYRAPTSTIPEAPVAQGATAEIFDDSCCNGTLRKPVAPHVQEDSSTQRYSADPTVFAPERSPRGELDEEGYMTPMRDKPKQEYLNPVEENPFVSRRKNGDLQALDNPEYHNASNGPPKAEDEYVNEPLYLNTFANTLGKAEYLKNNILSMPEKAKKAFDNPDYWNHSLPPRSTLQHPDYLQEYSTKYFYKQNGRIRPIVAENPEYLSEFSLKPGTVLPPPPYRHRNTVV

[10] = molecular target: Insulin-like growth factor 1 receptor (Homo sapiens, UniProt P08069); experiment: Inhibition of IGF1R (unknown origin) by ELISA
BaF3 = experiment: Antiproliferative activity against mouse BaF3 stably expressing human TEL-AXL incubated for 72 hrs; type: functional, cell-based; conditions: BaF3, 72 h

IC50 [1]: > 1000 nM
IC50 (Ephrin type-A receptor 2): > 500 nM
IC50 [2]: > 1000 nM
Tmax [3]: 1.08 h
IC50 [4]: > 1000 nM
AUC(0-inf) [5]: 44300 ng·h/mL
IC50 [6]: > 1000 nM
inhibition [7]: Dose-Dependent Effect
IC50 [9]: > 1000 nM
IC50 [10]: > 1000 nM
IC50 (BaF3): < 1 nM
Compound: CC(C)n1cc(C(=O)Nc2cc(F)c(-c3c[nH]c4ncnc(N)c34)cc2F)c(=O)c(-c2ccc(F)cc2)c1
Activity [8]: Non-Toxic
